Measurements reported in the EternaBench riboswitch data.

Test system: MS2 coat protein
Assay: apparent Kd, MS2 coat protein; higher = weaker binding; RNA-MaP array; FMN 200 µM where present
In short: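 On Illumina sequencing-chip clusters, designs were transcribed by stalled E. coli RNA polymerase and titrated with SNAP-549-labelled MS2 coat protein (0.7 or 1.5 nM, doubling to 3 µM), without and then with constant ligand, in 100 mM Tris-HCl pH 7.5, 80 mM KCl, 4 mM MgCl2, BSA, DTT, yeast tRNA and Tween-20. Apparent Kd is the median of filtered per-cluster curve fits to green signal normalised to red-channel RNA signal and control-cluster median Fmax.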

[1] = designed as: OFF switch for flavin mononucleotide, no ligand
[2] = ligand present: flavin mononucleotide, designed as: OFF switch for flavin mononucleotide
[3] = designed as: ON switch for flavin mononucleotide, no ligand
[4] = ligand present: flavin mononucleotide, designed as: ON switch for flavin mononucleotide

Sequence	apparent Kd [1]	apparent Kd [2]	apparent Kd [3]	apparent Kd [4]
CAUAUACAGGGAGGAUAUAACAUGAGGAUCACCCAUGUGCAAUGCUCAAUGUUAGAAGGCCCAAUAGAAUCGCAAAAGGCAUCC	89.8 nM	272 nM	–	–
GGAUAGUGUCGUUAUCCGUAGCGAACAUGAGGAUCACCCAUGUAGGAUAUGUUAUUAAACUAAUAACAGAAGGGCGUUAGUCUC	37.1 nM	42.8 nM	–	–
GCCUUAUCGGUCAGGAUAUACACCCGUUAGUUGUUGUAGAAGGGACAUGAGGAUCACCCAUGUACAUUACAUUG	22.8 nM	60 nM	–	–
CCGGAAACGGGUAGCCUGACAUGAGGAUCACCCAUGUGAUCCAAGGAUAUGGAUCCUAAUUGGAUCCAGAAGGUGGUUGGCUAC	–	–	76.7 nM	1200 nM
AUAUGGAAUACAGGAUAUGUAAGUUUUAAGUGUAUUGGUUAUUACUUUACAACAGAAGGGUAUUACAUGAGGAUCACCCAUGUA	–	–	13.2 nM	10.7 nM
AUAUCAUACCAAGGAUAUUUAGGACUUGUGUAGACAUGAGGAUCACCCAUGUGGCGUUAGUCACGGGAGAAGGUGGUAUGAUAU	–	–	83 nM	18.5 nM
UCGGCGCGAGGAUAUACGUUUGCUUUUUUUUGUCUUUGUGUACAUGAGGAUCACCCAUGUAGAAGGCGCGCCGC	21.3 nM	36.7 nM	–	–
AAUUGACCGCUAGGAUAUGCACAUGAGGAUCACCCAUGUAAGCGUGUAAAGUGGUAUGCCCGUGUGUAGAAGGAGCGAUGCUGA	47.6 nM	40.6 nM	–	–
UGUUGUAAUACAGGAUAUCUAUUAUUUUUAUUUAGAGAAGGGUAAUCACAUGAGGAUCACCCAUGUAUAUACGAGGAAGAAGAG	–	–	186 nM	182 nM
AUGCCUAAUGAGAAGGUGUGUAUAAAUUAUAUACAAGGAUAUCGGUCAAGCAUGAAAACAUGAGGAUCACCCAUGUUAAGGCAU	–	–	7.77 nM	6.72 nM
GUGUGCUGAGGAUAUACAUAGGAAGAGAAGAGAAGAGAAGGACAUGAGGAUCACCCAUGUAGAAGGCAGAGUGU	28.2 nM	33.3 nM	–	–
UUAGGCGACCAGAAGGGUGACAUGAGGAUCACCCAUGUAGAUGUGUUCCCGCUUGGGAGCCGUCCACAGGAUAUGGUUGGUUAG	–	–	35.7 nM	16.8 nM
CGUGCACAUGAGGAUCACCCAUGUCGUCGCGAUCAAGGAUAUGAAAGCAGCGUUAUGUUAUCAGAAGGUGAACCUC	–	–	28.1 nM	21.9 nM
GGUCCGUGUACAUGAGGAUCACCCAUGUCGAUGUUUCCUGGACAGGAUAUAUGCUUAAUACCGACAUAGAAGGGUCCACGUGUG	–	–	91 nM	191 nM
GCUGCAUAGGCAGGAUAUGCAAAAGCAGAUGCAAAGCAUCUGCAAAAUACAUGAGGAUCACCCAUGUAGAAGGGCCUGUGCAGU	23.1 nM	20.6 nM	–	–
UGGGUGGUAUGAGGAUAUGCGCGCGAAACGCGCGCAGAAGGCAUGUCAAUAGACAUGAGGAUCACCCAUGUACUAUCCAUCCAA	–	–	91.3 nM	9.19 nM
ACCCGCAGCCGUCAGGAUAUGUUCGCGUCAACAUGAGGAUCACCCAUGUGUGACAAGAAGUACACGCAGAAGGGAUCAAUGCGGG	–	–	16.4 nM	18.3 nM
CUCCGGCGUGUAGGAUAUGGAUCCGAUUAGGAUCCAGAAGGACAUGAGGAUCACCCAUGUACAUGUAAACAGUCAUCACCGGAG	6.24 nM	6.99 nM	–	–
CCUAUACAUGAGGAUCACCCAUGUCAGGAUAUAGAAAGCCGCGGAAUAGGCCGCGGCACUAGAAGGGACUGGCU	27.5 nM	40.5 nM	–	–
AUGAGGGAAGUAGGAUAUGAUCAAGACAUGAGGAUCACCCAUGUAAUGAGGGUGUGUGUCUUUGUUCAGAAGGACUUGUGUCAA	46.4 nM	52.6 nM	–	–
UUAAAUCAUGUAGGAUAUGCAUGGCGAAGCUACGCAGAAGGACAUGAGGAUCACCCAUGUUAUAGCUUCCCAGUUCGGAGGCAA	63.8 nM	230 nM	–	–
CUUUAGUGAGGAUAUCAGUAGUAAUACAAUAGUAUUAUUACUGAGAAGGCACAUGAGGAUCACCCAUGUUCCUC	29.4 nM	120 nM	–	–
AAACAUGUCCGAGGAUAUCUGAGAUCAUUUUCAAGAGAAGGCGGACAUGAGGAUCACCCAUGUCUCUCCUCAUCGACUCCAAAU	6.32 nM	21.1 nM	–	–
